The data set relates to MS2 coat protein. Description: apparent Kd, MS2 coat protein; higher = weaker binding; RNA-MaP array; FMN 200 µM where present. The essentials: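 The apparent Kd is reported as the median of filtered per-cluster binding-curve fits. To get these curves, designs transcribed by stalled E. coli RNA polymerase on Illumina sequencing-chip clusters were titrated with SNAP-549-labelled MS2 coat protein from 0.7 or 1.5 nM, doubling to 3 µM. Titrations were run without and then with constant ligand in 100 mM Tris-HCl pH 7.5, 80 mM KCl, 4 mM MgCl2, BSA, DTT, yeast tRNA and Tween-20, and green signal was normalised to red-channel RNA signal and control-cluster median Fmax.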

The mark [1] stands for this setting: designed as: OFF switch for flavin mononucleotide, no ligand.
The mark [2] stands for this setting: ligand present: flavin mononucleotide, designed as: OFF switch for flavin mononucleotide.
The mark [3] stands for this setting: designed as: ON switch for flavin mononucleotide, no ligand.
The mark [4] stands for this setting: ligand present: flavin mononucleotide, designed as: ON switch for flavin mononucleotide.

Take “GUGUAGUCAGGAUAUACAUAGGAAGAUAAUAUAAUAUAAGUACAUGAGGAUCACCCAUGUAGAAGGGACAGUGU”: the “apparent Kd” value reads like this: under setting [1], 38.5 nM; under setting [2], 53.8 nM.
Turning to “AAUUGGAUCCAGAAGGCAUGGACGACCCGUCAAAUUAACAUGAGGAUCACCCAUGUCAAAAGACAUGAGGAUAUGGAUCCUAAA”, the “apparent Kd” value was 869 nM under setting [3] and 28.4 nM under setting [4].
Take “CAUGUCCUCACAGGAUAUGCAAUGUAUUUCAUUGCAGAAGGGUGAACACAUGAGGAUCACCCAUGUGGACAUGAUAUAUUUAAG”: the “apparent Kd” value under setting [3] was 529 nM and the “apparent Kd” value under setting [4] stood at 63.4 nM.
As for “CGUAUGUCAGGAUAUGCGUAAACCGGUCAGGGCGAGCGGCAGCAGAAGGGACAUGAGGAUCACCCAUGUUCGGG”, the “apparent Kd” value reads like this: under setting [1], 46.7 nM; under setting [2], 46.6 nM.
Regarding “AGGAAGUCAGGAUAUGCUGCUCGUCACUUGCGUGAUGAGUAGCAGAAGGGACAUGAGGAUCACCCAUGUAAAGA”, the “apparent Kd” value runs as follows: under setting [1], 51.1 nM; under setting [2], 65.1 nM.
With “UUUUUGUCAGGAUAUGACUAGAUGCACGUUAGUGCAUCUACUUAGAAGGGACAUGAGGAUCACCCAUGUAUUCC”, the “apparent Kd” value is, setting by setting: under setting [1], 29.8 nM; under setting [2], 24.3 nM.
As for “CUUUUGUGAGGAUAUCAGUAGUAAAUAAAUAAAAUUUCUACUGAGAAGGCACAUGAGGAUCACCCAUGUUCCUC”, the “apparent Kd” value by setting is: under setting [1], 38.5 nM; under setting [2], 220 nM.
Consider “UUCGCUAAGGUGUAGCGAGACACGCAAGAAGGGUGAUGCACAUGAGGAUCACCCAUGUAAGCCUUACAGGAUAUUGCUUGCCGA”, for which the “apparent Kd” value worked out at 899 nM under setting [3] and 211 nM under setting [4].
Consider “GCAUGACAAAGUCAUGCAAUACGAACAUGAGGAUCACCCAUGUAGGAUAUGCUACUCAAAGAGUAGCAGAAGGACAUGUGCCUU”, for which the “apparent Kd” value by setting is: under setting [1], 36.1 nM; under setting [2], 288 nM.
Consider “GAAUUCGCAUGAGGAUAUGCACUCAUUUCAUGUGCAGAAGGUAUUUCAUUAGACAUGAGGAUCACCCAUGUAUUGGUCACUAAC”, for which the “apparent Kd” value is, setting by setting: under setting [3], 21.5 nM; under setting [4], 16.6 nM.
Regarding “GGAAAUCAUGUAGGAUAUGCAUGGCGAAGCUACGCAGAAGGACAUGAGGAUCACCCAUGUUAUAGCUACCCAGUUCGGUGGCAA”, the “apparent Kd” value by setting is: under setting [1], 133 nM; under setting [2], 180 nM.
On the same counts, the results for “GUCUUGUCAGGAUAUCUUACAUAACAAUCGUAGUUACAAUUGGAGAAGGGACAUGAGGAUCACCCAUGUUAGCG” are 32.9 nM and 36 nM.
“AUUAAAACAUAGGAUAUCGAAUUUAUCAUUUAACGAGAAGGAUGAACAUGAGGAUCACCCAUGUGGUAUCAUGG”: the “apparent Kd” value runs as follows: under setting [1], 361 nM; under setting [2], 207 nM.
For the sequence “AGUAACAGAGGAUAUACUAUUUUAUGUGUUUGUUAUUUUAAACAUGAGGAUCACCCAUGUAGAAGGCUGAAUGA”, the “apparent Kd” value under setting [1] worked out at 28.4 nM and the “apparent Kd” value under setting [2] was found to be 29.1 nM.
On the same counts, the results for “AGAUAUGAUGCAGGAUAUCUAUCUUGAAUGAGGAGAGAAGGGCAAGCAGAGACAUAAGCCUUAUUACAUGAGGAUCACCCAUGU” are 10.2 nM and 7.9 nM.
On to “CUUUUGUGAGGAUAUUAUUAGUAAAUAAAUAAAAUUACUACUGAGAAGGCACAUGAGGAUCACCCAUGUUCCUC”, for which the “apparent Kd” value runs as follows: under setting [1], 24.3 nM; under setting [2], 108 nM.
On the same counts, the results for “ACGCGAUGGGAGAAGGUACUUUAAUUAGGUUACACAUGAGGAUCACCCAUGUAAGGAUAUCCCAUCGUUAAAUAUUAUACAGCA” are 6.16 nM and 5.41 nM.
Consider “AAUCAACGAAUACCAGGGCAUUAAUGAGAAGGCCAAUCACAUGAGGAUCACCCAUGUACGAGAGUGGAGGAUAUCAGUGGGCCG”, for which the “apparent Kd” value was found to be 111 nM under setting [3] and 11.3 nM under setting [4].
Take “UGUCGGAGCAGAGGAUAUUACAUGAGGAUCACCCAUGUAUGAACCAAUAGCGGGAAACAGCAAUGUAAGAAGGCUGCUCCGACA”: the “apparent Kd” value was determined as 34.6 nM under setting [1] and 140 nM under setting [2].
For “GUAGCAUAAUCAGGAUAUUCAGAGAAUAAAUAAACAUGAGGAUCACCCAUGUGGCGAAAGCCUAGGGAGAAGGGAUAAUGCUAC”, the “apparent Kd” value was found to be 118 nM under setting [3] and 24.8 nM under setting [4].

Usually apparent Kd stands for a dissociation constant that holds for the conditions of the assay.

The values above are taken from the EternaBench riboswitch data.
